Source: ChEMBL document CHEMBL3526002, “Tissue distribution and identification of radioactivity components at elimination phase after oral administration of [¹⁴C]CS-1036, an α-amylase inhibitor, to rats” (Drug Metab Dispos, 2013)

What was measured:
Format in all cases: ADME, organism-based
Parameters in all cases: dose 5 mg/kg, dosed compound name [14C]CS-1036, route oral
Settings in all cases: in vivo
Small intestine [1] = assay: Drug uptake in albino F344/DuCrlCrlj rat small intestine at 5 mg/kg, po after 72 hrs by liquid scintillation counting
Cerebrum [2] = assay: Drug uptake in albino F344/DuCrlCrlj rat cerebrum assessed as ng equivalent of CS-1036 at 5 mg/kg, po after 72 hrs by liquid scintillation counting
Outline: (§1)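 Single oral [14C]CS-1036 at 5 mg/kg was given to male rats (159–167 g; n = 3). Cerebrum was collected after aortic bleeding at 1, 4, 8, 24, 72, 168 or 336 h, weighed, and homogenized in 2 volumes of saline. A 0.5 ml aliquot was solubilized in Soluene-350 and counted by LSC with external-standard correction. Results are in ng equivalent/g tissue from specific activity and sample weight.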

[3] = Drug uptake in albino F344/DuCrlCrlj rat testis at 5 mg/kg, po after 72 hrs by liquid scintillation counting
Cerebellum [4] = assay: Drug uptake in albino F344/DuCrlCrlj rat cerebellum at 5 mg/kg, po after 168 hrs by liquid scintillation counting
[5] = Drug uptake in albino F344/DuCrlCrlj rat testis at 5 mg/kg, po after 336 hrs by liquid scintillation counting
Thymus = assay: Drug uptake in albino F344/DuCrlCrlj rat thymus assessed as ng equivalent of CS-1036 at 5 mg/kg, po after 8 hrs by liquid scintillation counting
[6] = Drug uptake in albino F344/DuCrlCrlj rat urinary bladder assessed as ng equivalent of CS-1036 at 5 mg/kg, po after 336 hrs by liquid scintillation counting
Kidney = assay: Drug uptake in albino F344/DuCrlCrlj rat kidney at 5 mg/kg, po after 8 hrs by liquid scintillation counting
[7] = Drug uptake in albino F344/DuCrlCrlj rat mandibular gland at 5 mg/kg, po after 1 hr by liquid scintillation counting
Cerebellum [8] = assay: Drug uptake in albino F344/DuCrlCrlj rat cerebellum assessed as ng equivalent of CS-1036 at 5 mg/kg, po after 8 hrs by liquid scintillation counting
Blood [9] = assay: Drug uptake in albino F344/DuCrlCrlj rat blood at 5 mg/kg, po after 4 hrs by liquid scintillation counting
Outline: (§2)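 Male F344/DuCrlCrlj rats (159–167 g; n = 3 per time point) received a single oral dose of [14C]CS-1036 at 5 mg/kg. Blood was taken from the abdominal aorta at 1, 4, 8, 24, 72, 168 and 336 h. Radioactivity was counted by LSC with external-standard efficiency correction. Results were converted to ng equivalent of CS-1036/ml using specific activity and sample volume, and reported as mean + S.D.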

[10] = Drug uptake in albino F344/DuCrlCrlj rat pituitary gland assessed as ng equivalent of CS-1036 at 5 mg/kg, po after 24 hrs by liquid scintillation counting
Small intestine [11] = assay: Drug uptake in albino F344/DuCrlCrlj rat small intestine assessed as ng equivalent of CS-1036 at 5 mg/kg, po after 1 hr by liquid scintillation counting
Cerebellum [12] = assay: Drug uptake in albino F344/DuCrlCrlj rat cerebellum at 5 mg/kg, po after 24 hrs by liquid scintillation counting
Lung [13] = assay: Drug uptake in albino F344/DuCrlCrlj rat lung at 5 mg/kg, po after 24 hrs by liquid scintillation counting
Lung [14] = assay: Drug uptake in albino F344/DuCrlCrlj rat lung at 5 mg/kg, po after 336 hrs by liquid scintillation counting
Heart [15] = assay: Drug uptake in albino F344/DuCrlCrlj rat heart at 5 mg/kg, po after 4 hrs by liquid scintillation counting
Adrenal gland = assay: Drug uptake in albino F344/DuCrlCrlj rat adrenal gland at 5 mg/kg, po after 24 hrs by liquid scintillation counting
Large intestine [16] = assay: Drug uptake in albino F344/DuCrlCrlj rat large intestine assessed as ng equivalent of CS-1036 at 5 mg/kg, po after 1 hr by liquid scintillation counting
Heart [17] = assay: Drug uptake in albino F344/DuCrlCrlj rat heart assessed as ng equivalent of CS-1036 at 5 mg/kg, po after 72 hrs by liquid scintillation counting
[18] = Drug uptake in albino F344/DuCrlCrlj rat thyroid gland at 5 mg/kg, po after 168 hrs by liquid scintillation counting
Zone of skin = assay: Drug uptake in albino F344/DuCrlCrlj rat skin at 5 mg/kg, po after 336 hrs by liquid scintillation counting
Harderian gland [19] = assay: Drug uptake in albino F344/DuCrlCrlj rat harderian gland at 5 mg/kg, po after 8 hrs by liquid scintillation counting
Cerebellum [20] = assay: Drug uptake in albino F344/DuCrlCrlj rat cerebellum at 5 mg/kg, po after 1 hr by liquid scintillation counting
Pancreas = assay: Drug uptake in albino F344/DuCrlCrlj rat pancreas at 5 mg/kg, po after 24 hrs by liquid scintillation counting
Cerebrum [21] = assay: Drug uptake in albino F344/DuCrlCrlj rat cerebrum assessed as ng equivalent of CS-1036 at 5 mg/kg, po after 168 hrs by liquid scintillation counting; outline: as §1
Large intestine [22] = assay: Drug uptake in albino F344/DuCrlCrlj rat large intestine assessed as ng equivalent of CS-1036 at 5 mg/kg, po after 72 hrs by liquid scintillation counting
[23] = Drug uptake in albino F344/DuCrlCrlj rat testis assessed as ng equivalent of CS-1036 at 5 mg/kg, po after 4 hrs by liquid scintillation counting
Large intestine [24] = assay: Drug uptake in albino F344/DuCrlCrlj rat large intestine at 5 mg/kg, po after 168 hrs by liquid scintillation counting
Small intestine [25] = assay: Drug uptake in albino F344/DuCrlCrlj rat small intestine assessed as ng equivalent of CS-1036 at 5 mg/kg, po after 336 hrs by liquid scintillation counting
Stomach = assay: Drug uptake in albino F344/DuCrlCrlj rat stomach at 5 mg/kg, po after 1 hr by liquid scintillation counting
[26] = Drug uptake in albino F344/DuCrlCrlj rat testis at 5 mg/kg, po after 168 hrs by liquid scintillation counting
Liver [27] = assay: Drug uptake in albino F344/DuCrlCrlj rat liver at 5 mg/kg, po after 4 hrs by liquid scintillation counting
Harderian gland [28] = assay: Drug uptake in albino F344/DuCrlCrlj rat harderian gland assessed as ng equivalent of CS-1036 at 5 mg/kg, po after 24 hrs by liquid scintillation counting
Blood [29] = assay: Drug uptake in albino F344/DuCrlCrlj rat blood assessed as ng equivalent of CS-1036 at 5 mg/kg, po after 24 hrs by liquid scintillation counting; outline: as §2
Liver [30] = assay: Drug uptake in albino F344/DuCrlCrlj rat liver assessed as ng equivalent of CS-1036 at 5 mg/kg, po after 336 hrs by liquid scintillation counting

C[C@H]1O[C@@H](O[C@H]2[C@H](O)[C@@H](O)[C@@H](O[14C@H]3[14C@H](O)[14CH2]N[14C@@H]3[14CH2]O)O[C@@H]2CO)[C@H](O)[C@@H](O)[C@@H]1O
Radiolabel recovery (Small intestine [1]): 41.3 ngequiv/g
Radiolabel recovery (Cerebrum [2]): 4.88 ngequiv/g
Radiolabel recovery [3]: 24.9 ngequiv/g
Radiolabel recovery (Cerebellum [4]): 7.12 ngequiv/g
Radiolabel recovery [5]: 6.02 ngequiv/g
Radiolabel recovery (Thymus): 47 ngequiv/g
Radiolabel recovery [6]: 5.5 ngequiv/g
Radiolabel recovery (Kidney): 1320 ngequiv/g
Radiolabel recovery [7]: 43.4 ngequiv/g
Radiolabel recovery (Cerebellum [8]): 1.18 ngequiv/g
Radiolabel recovery (Blood [9]): 44.3 ngequiv/ml
Radiolabel recovery [10]: 33.1 ngequiv/g
Radiolabel recovery (Small intestine [11]): 86500 ngequiv/g
Radiolabel recovery (Cerebellum [12]): 21.1 ngequiv/g
Radiolabel recovery (Lung [13]): 72 ngequiv/g
Radiolabel recovery (Lung [14]): 8.43 ngequiv/g
Radiolabel recovery (Heart [15]): 36 ngequiv/g
Radiolabel recovery (Adrenal gland): 81.8 ngequiv/g
Radiolabel recovery (Large intestine [16]): 1080 ngequiv/g
Radiolabel recovery (Heart [17]): 9.2 ngequiv/g
Radiolabel recovery [18]: 33.7 ngequiv/g
Radiolabel recovery (Zone of skin): 24.9 ngequiv/g
Radiolabel recovery (Harderian gland [19]): 55.9 ngequiv/g
Radiolabel recovery (Cerebellum [20]): 9.35 ngequiv/g
Radiolabel recovery (Pancreas): 310 ngequiv/g
Radiolabel recovery (Cerebrum [21]): 3.11 ngequiv/g
Radiolabel recovery (Large intestine [22]): 29.5 ngequiv/g
Radiolabel recovery [23]: 5.3 ngequiv/g
Radiolabel recovery (Large intestine [24]): 26.4 ngequiv/g
Radiolabel recovery (Small intestine [25]): 1.92 ngequiv/g
Radiolabel recovery (Stomach): 1670 ngequiv/g
Radiolabel recovery [26]: 9.95 ngequiv/g
Radiolabel recovery (Liver [27]): 276 ngequiv/g
Radiolabel recovery (Harderian gland [28]): 88 ngequiv/g
Radiolabel recovery (Blood [29]): 4 ngequiv/ml
Radiolabel recovery (Liver [30]): 2.66 ngequiv/g
